These results are taken from ChEMBL document CHEMBL4196009, “Novel vitexin-inspired scaffold against leukemia” (Eur J Med Chem, 2018).

Activity calls are given as the source filed them. No cut-off for these calls is given here.

One assay concerns SUP-B15. Put plainly: Induction of apoptosis in human SUP-B15 cells assessed as early apoptotic cells at 10 uM after 24 hrs by Annexin V-FITC/propidium iodide staining-based flow cytometry (reference value: 0.1%). Type of assay: functional. (In general: Flow cytometry measures light scatter and fluorescence of single cells or particles in a stream.)
For assay [1], the target named is T1, Retinoblastoma-associated protein (Homo sapiens) (UniProt P06400).
T1 sequence (whole entry): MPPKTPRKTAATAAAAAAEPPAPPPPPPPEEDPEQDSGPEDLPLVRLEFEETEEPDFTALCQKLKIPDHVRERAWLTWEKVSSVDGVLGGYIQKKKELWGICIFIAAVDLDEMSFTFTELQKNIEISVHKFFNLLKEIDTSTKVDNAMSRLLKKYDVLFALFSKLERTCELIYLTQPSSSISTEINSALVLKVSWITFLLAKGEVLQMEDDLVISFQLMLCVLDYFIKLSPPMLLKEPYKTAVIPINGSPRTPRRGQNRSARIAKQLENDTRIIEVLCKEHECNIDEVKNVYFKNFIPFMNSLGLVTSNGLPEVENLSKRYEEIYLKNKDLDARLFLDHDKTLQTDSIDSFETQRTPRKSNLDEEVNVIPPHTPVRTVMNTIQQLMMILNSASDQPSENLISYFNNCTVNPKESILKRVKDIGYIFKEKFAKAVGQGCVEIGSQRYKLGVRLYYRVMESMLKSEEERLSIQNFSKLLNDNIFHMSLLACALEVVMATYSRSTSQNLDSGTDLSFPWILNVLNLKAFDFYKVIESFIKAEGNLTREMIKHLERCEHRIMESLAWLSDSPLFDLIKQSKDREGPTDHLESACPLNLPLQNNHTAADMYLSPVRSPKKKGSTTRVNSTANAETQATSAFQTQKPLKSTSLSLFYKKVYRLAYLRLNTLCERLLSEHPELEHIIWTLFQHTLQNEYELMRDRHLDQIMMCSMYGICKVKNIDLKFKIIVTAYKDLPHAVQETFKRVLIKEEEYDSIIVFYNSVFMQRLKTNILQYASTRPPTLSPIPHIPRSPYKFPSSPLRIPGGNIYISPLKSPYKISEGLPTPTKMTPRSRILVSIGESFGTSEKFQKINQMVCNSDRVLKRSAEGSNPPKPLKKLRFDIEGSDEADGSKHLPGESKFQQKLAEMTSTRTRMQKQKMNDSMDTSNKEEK
In words: Inhibition of Rb phosphorylation in human KOPN8 cells after 24 hrs by Western blot analysis. The assay is classed as cell-based. Put shortly:
(§1)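 KOPN-8 cells were exposed to compound for 3 h and 24 h, with or without N-acetylcysteine added to a parallel set as antioxidant. Lysates were analysed by Western blot for cleaved PARP, Mcl-1, Ser-2-phosphorylated RNAPII CTD, cMyc, total Rb and pRb. Signals were compared against controls for dose-dependent change.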

For assay [2], the system named is KOPN-8. Put plainly: Induction of apoptosis in human KOPN8 cells assessed as effect on Mcl-1 level at 10 uM pre-treated with NAC for 1 hr and measured after 3 hrs by Western blot analysis relative to control. The assay is classed as functional. On the technique in general: In western blotting, separated proteins are transferred to a membrane and probed.
Assay [3] deals with KOPN-8. In words: Induction of apoptosis in human KOPN8 cells assessed as effect on Mcl-1 level at 10 uM after 3 hrs by Western blot analysis relative to control. The assay is classed as functional. Put shortly: (§2)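 KOPN-8 cells were treated at 10–100 µM final, with or without N-acetylcysteine co-addition, for 3 h and 24 h. Lysates were analysed by Western blot for PARP cleavage, Mcl-1, phospho-Ser2 RNAPII CTD, c-Myc, total Rb and pRb. Levels are relative to the vehicle control.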

The subject of assay [4] is KOPN-8. In words: Induction of apoptosis in human KOPN8 cells assessed as effect on Mcl-1 level at 30 uM after 24 hrs by Western blot analysis relative to control. Type of assay: functional. The procedure, abridged: as §1
In assay [5] the test system is KOPN-8. In words: Induction of apoptosis in human KOPN8 cells assessed as effect on Mcl-1 level at 30 uM pre-treated with NAC for 1 hr and measured after 24 hrs by Western blot analysis relative to control. The assay is classed as functional. Put shortly: as §1
For assay [6], the species on record is Homo sapiens. Put plainly: Inhibition of RNA polymerase 2 C-terminal domain phosphorylation at Ser2 residue in human KOPN8 cells at 10 uM after 3 hrs by Western blot analysis relative to control. Type of assay: cell-based. Put shortly: as §1
Assay [7] is filed under the species Homo sapiens. In words: Inhibition of RNA polymerase 2 C-terminal domain phosphorylation at Ser2 residue in human KOPN8 cells at 10 uM pre-treated with NAC for 1 hr and measured after 3 hrs by Western blot analysis relative to control. The assay is classed as cell-based. The procedure, abridged: as §1
Assay [8] is filed under the species Homo sapiens. Put plainly: Inhibition of RNA polymerase 2 C-terminal domain phosphorylation at Ser2 residue in human KOPN8 cells at 30 uM pre-treated with NAC for 1 hr and measured after 24 hrs by Western blot analysis relative to control. Type of assay: cell-based. Put shortly: as §1
The species named for assay [9] is Homo sapiens. In words: Inhibition of RNA polymerase 2 C-terminal domain phosphorylation at Ser2 residue in human KOPN8 cells at 10 uM after 24 hrs by Western blot analysis relative to control. Type of assay: cell-based. The procedure, abridged:
as §1

Assay [10] deals with KOPN-8. Put plainly: Effect on c-Myc expression in human KOPN8 cells at 10 uM pre-treated with NAC for 1 hr and measured after 24 hrs by Western blot analysis relative to control. The assay is classed as functional.
For assay [11], the system named is KOPN-8. Put plainly: Effect on c-Myc expression in human KOPN8 cells at 30 uM pre-treated with NAC for 1 hr and measured after 3 hrs by Western blot analysis relative to control. Type of assay: functional.
Assay [12] has as its system KOPN-8. Put plainly: Effect on c-Myc expression in human KOPN8 cells at 100 uM after 24 hrs by Western blot analysis relative to control. Type of assay: functional. Put shortly: as §2
In assay [13] the target is T1, Retinoblastoma-associated protein (Homo sapiens). In words: Inhibition of Rb phosphorylation in human KOPN8 cells assessed as ratio of phosphorylated Rb to total Rb levels at 10 uM after 24 hrs by Western blot analysis relative to control. The assay is classed as cell-based. The procedure, abridged: (§3)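 KOPN-8 pre-B ALL cells were treated for 3 h and 24 h, with or without N-acetyl cysteine added to a parallel set of cells as an antioxidant/ROS quencher. Lysates were analysed by Western blot for phosphorylated Rb and total Rb. The same blots also probed PARP cleavage, Mcl-1, Ser-2-phosphorylated RNAPII CTD and cMyc.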

Assay [14] relates to KOPN-8. In words: Induction of apoptosis in human KOPN8 cells assessed as late apoptotic cells at 5 uM after 24 hrs by Annexin V-FITC/propidium iodide staining-based flow cytometry (reference value: 9.5%). The assay is classed as functional. Put shortly:
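KOPN-8 cells were treated for 24 h, with a DMSO vehicle control and a staurosporine positive control. Cells were stained with FITC-Annexin V and propidium iodide and analysed by flow cytometry. Quadrant gating separated viable, early apoptotic, late apoptotic (Q2) and necrotic populations.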

In assay [15] the test system is KOPN-8. Put plainly: Induction of apoptosis in human KOPN8 cells assessed as upregulation of cleaved PARP level at 0.5 uM after 3 hrs by Western blot analysis. Type of assay: functional, cell-based. Put shortly: as §1
The test system of assay [16] is KOPN-8. Put plainly: Induction of apoptosis in human KOPN8 cells assessed as upregulation of cleaved PARP level at 0.5 uM after 24 hrs by Western blot analysis. Type of assay: functional, cell-based. Put shortly: as §1
Assay [17] deals with KOPN-8. In words: Induction of apoptosis in human KOPN8 cells assessed as effect on Mcl-1 level at 0.5 uM after 3 hrs by Western blot analysis relative to control. Type of assay: functional.
For assay [18], the target named is T1, Retinoblastoma-associated protein (Homo sapiens). In words: Inhibition of Rb phosphorylation in human KOPN8 cells assessed as ratio of phosphorylated Rb to total Rb levels at 0.5 uM after 3 hrs by Western blot analysis relative to control. The assay is classed as cell-based. Put shortly:
as §3

Assay [19] has the same target. Put plainly: Inhibition of Rb phosphorylation in human KOPN8 cells assessed as ratio of phosphorylated Rb to total Rb levels at 0.5 uM after 24 hrs by Western blot analysis relative to control. Type of assay: cell-based. The procedure, abridged: as §1

For the compound `COc1ccc(-c2c(I)c(=O)c3c(OC)cc(OC)cc3n2S(=O)(=O)c2ccc(OC)cc2)cc1`, the Activity in the assay with SUP-B15 was found to be 0.1%. The inhibition entry in [1] is “Dose-dependent effect”. For the same compound, the “fold change (FC)” value is 0.8 in the assay on KOPN-8 [2]; 0.8 with KOPN-8 [3]; 0.7 in the assay with KOPN-8 [4]; 0.7 in the assay on KOPN-8 [5]; 0.7 in the assay listed under Homo sapiens [6]; 1 in the assay listed under Homo sapiens [7]. Further, the fold change (FC) in the assay listed under Homo sapiens [8] came out at 0.7; in the assay filed under Homo sapiens [9] it was 1.8; in the assay with KOPN-8 [10], 1.3; in the assay with KOPN-8 [11] it was 1; with KOPN-8 [12] it was 0.1; in assay [13] it was 1.
With `CN(C)C(=O)c1cc2cnc(Nc3ccc(N4CCNCC4)cn3)nc2n1C1CCCC1` [RIBOCICLIB], the Activity in the assay with KOPN-8 [14] is given as 67.4%. For the same compound, in the assay on KOPN-8 [15], the outcome was Active. Besides, the outcome in the assay with KOPN-8 [16] was inactive. Besides, the “fold change (FC)” value in the assay with KOPN-8 [17] amounted to 0.9; in assay [18] it was 1; in assay [19], 0.9.
